Screens from PubChem BioAssay.
The list is not random: actives were taken first. Their share in the collection is about 2.4%.
b-catenin transl = modulators of beta-catenin nuclear translocation, primary screen, imaging, HeLa cells, immunofluorescence, high-content. nuclear translocation activity, % at 5 µM. 0.3% of 190,000 active. AID 1665, 2009;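 active means nuclear translocation activity above 50% at 5 µM, with a well cell count of 50 or more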;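 further: per-cell ratio of nuclear to cytoplasmic median beta-catenin stain intensity; plate controls were DMSO negative control for no effect and GSK-3 inhibitor IX positive control for full effect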
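Test system: human HeLa cells, native beta-catenin. Compound dosing: 5 µM primary single dose, 0.1% DMSO, 0.02–20 µM confirmation series. Incubation: compound exposure 24 h at 37°C. Detection: beta-catenin immunostaining with DAPI counterstain, 20x imaging, 6 fields/well. Read-out basis: Nuclear/cytoplasmic beta-catenin signal ratio, % activation.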
EP2 mod = EP2 receptor modulators, cAMP readout, primary screen, cell-based, HTRF cAMP, PGE2 stimulation; Prostaglandin E2 receptor EP2 subtype (Homo sapiens), P43116; EP2-expressing cells, cAMP HTRF FRET, PGE2 co-stimulation; induction, % at 25 µM; 0.83% of 260,000 active;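 active means compounds whose cAMP rise, as percent of the full-agonist control response, exceeds 60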;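 further: rat C6 glioma line stably carrying human EP2 under a CMV promoter; the protocol text gives 20 µM as final concentration; 100% = response of wells given 1 µM PGE2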
Target sequence (P43116 whole entry, looked up): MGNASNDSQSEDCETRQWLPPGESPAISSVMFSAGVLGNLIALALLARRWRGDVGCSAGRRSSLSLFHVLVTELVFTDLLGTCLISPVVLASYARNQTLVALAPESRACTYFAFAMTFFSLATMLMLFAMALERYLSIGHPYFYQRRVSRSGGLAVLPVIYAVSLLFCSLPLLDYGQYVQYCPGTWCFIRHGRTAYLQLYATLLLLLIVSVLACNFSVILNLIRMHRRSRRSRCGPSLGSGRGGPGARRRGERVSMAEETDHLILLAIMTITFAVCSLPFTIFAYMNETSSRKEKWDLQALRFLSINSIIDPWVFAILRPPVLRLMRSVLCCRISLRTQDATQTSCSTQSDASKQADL
Tb hexokinase = Trypanosoma brucei hexokinase 1 inhibitors, primary screen, biochemical, G6PDH-coupled NADH absorbance, MLSCN library | hexokinase 1 [Trypanosoma brucei] | recombinant TbHK1, G6PDH-coupled NADH A340 | inhibition, % at 10 µM | 0.11% of 220,000 active | AID 1430, 2008;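 active means inhibition of 50% or more in the single-dose primary screen; inactive means inhibition below 50%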
EP2 antag = human EP2 receptor antagonists, primary screen, TR-FRET cAMP, C6 glioma cells | AID 1422, 2008 | C6 glioma cells expressing human EP2; cells stimulated with saturating PGE2 | 0.52% of 260,000 active | inhibition, % at 25 µM;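 active means percent inhibition above 40 after rounding to a whole number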;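 further: rat C6 glioma host cells with rolipram phosphodiesterase inhibitor present; the protocol text gives 20 µM as final concentration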
Efa HMGR inh = inhibitors of E. faecalis class II HMGR, primary screen, biochemical, Enterococcus faecalis. HMG-CoA reductase (Enterococcus faecalis, mvaE). purified E. faecalis HMGR, NADPH absorbance 340 nm kinetic. inhibition, % at 10 µM. 0.41% of 190,000 active. AID 1066, 2008;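 active means inhibition above a set limit, the median over all tested compounds plus 3 SD, cut at about 9.5% in these data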;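 further: enzyme runs in reverse so mevalonate oxidation gives rising NADPH absorbance; 0% = complete reaction with DMSO and 100% = background rate lacking mevalonate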
MT stabilize HCS = microtubule stabilizers in HeLa cells, primary screen, imaging, high-content imaging; HeLa tubulin immunostaining HCS, 24 h; share of cells brighter than vehicle mean+2SD; % tubulin-high responders, % at 10 µM; 0.83% of 200,000 active; AID 2205, 2009;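 active means plate Z-score above 3 for both tubulin-high and condensed-nucleus cell shares, with cell loss under 80%, at 10 µM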;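 further: anti alpha tubulin signal scored within the nucleus-defined area of each cell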
* marks the source's active call; other numbers are inactive results; x = no result shown; ! = not active in a repeat.

SMILES	b-catenin transl	EP2 mod	Tb hexokinase	EP2 antag	Efa HMGR inh	MT stabilize HCS
Cc1ccc(NC(=O)/C(=C/c2ccco2)c2ccccc2)c(C)c1	x	65*	-7	5	0	1
Cn1c(=O)c(C(=O)CSc2ccccc2)c(N)n(Cc2ccccc2)c1=O	0	-30	-15	10	14*	3
NC(=O)c1c(NC(=O)CSc2nnc(-c3ccccc3)n2Cc2ccco2)sc2c1CCC2	x	-25	x	5	x	x
CCOc1cc(NC(=O)c2ccccn2)c(OCC)cc1NC(=O)c1ccc(C)cc1	1	-22	-26	7	13*	5
Cc1sc2nc(SCC(=O)C(C)(C)C)n(Cc3ccco3)c(=O)c2c1C	4	38	1	3	3	35*
O=c1[nH]c2cc3c(cc2cc1CN(CCCO)C(=S)NCCc1ccccc1)OCO3	x	-40	x	11	x	x
COc1ccc(-c2oc3ncnc(NCCCN4CCOCC4)c3c2-c2ccc(OC)cc2)cc1	0	61*	-28	6	-5	5
CN1CCC(CN(C)Cc2ccc3cccc(Cl)c3n2)C1 (stereo not given)	x	-31	x	2	x	x
COC(=O)Nc1nc2ccc(C(=O)c3ccc(F)cc3)cc2[nH]1	66*	x	x	17	6	x
CC(=O)Nc1cccc(C(=O)Nc2ccccc2N2CCOCC2)c1	-4	-7	-3	-2	-5	32*
COc1ccc(CCNC(=O)Cn2ncc3c4sc(C)cc4n(C)c3c2=O)cc1	x	-15	x	x	x	x
COc1ccc(-c2cc(-c3ccc(O)cc3)nc(N)c2C#N)cc1OC	-1	-11	-9	40*!	-5	1
O=C(COc1ccccc1)Nc1ccccc1N1CCCCC1	1	64*!	33	11	-4	3
CC(=O)c1ccc(N(C(=O)Cc2cccs2)C(C(=O)NC2CCCC2)c2cccs2)cc1 (stereo not given)	x	29	x	6	x	x
Nc1nc(SCC2CCCCC2[N+](=O)[O-])c2[nH]cnc2n1 (stereo not given)	x	-7	x	16	x	x
N#Cc1sc2nc(-c3ccccc3)cc(-c3ccco3)c2c1N	-1	31	-1	12	-3	4
Cc1cc2cccc(C)c2nc1SCC(=O)NC(C)(C)C	x	51	x	9	x	x
CCCCCCOc1ccc(/C(C)=N/NC2=NCCN2)cc1[N+](=O)[O-]	4	-39	5	4	-5	4
CCn1ncc(C2=NOC(C(=O)NCc3ccccc3)C2)c1C (stereo not given)	64*	7	-3	9	0	31*
CCCN(CCC)C(=O)NC1CC(=O)N(c2ccc(OC)cc2)C1 (stereo not given)	1	-8	-3	68*	-8	3
COc1cc(NC(=O)N2CCNC2=O)cc(C(=O)Nc2cccc(C(F)(F)F)c2)c1	55*	14	-9	4	x	x
c1ccc(-c2nnc3sc(-c4csc5c4CCCC5)nn23)cc1	0	53	3	12	-6	21*
COCc1cc(/C=N\NC(=O)COc2ccccc2)ccc1OC	1	-29	0	3	-6	3
CCC(c1nnnn1C1CCCC1)N(Cc1ccco1)Cc1cc2cc(C)ccc2[nH]c1=O (stereo not given)	x	69*	x	8	x	x
O=C(/C=C/c1cn(-c2ccccc2)nc1-c1cccnc1)N1CCCC1	-1	-7	-7	7	2	4
CCOc1cc(/C=C(/C#N)C(=O)Nc2ccc(O)cc2)cc(Br)c1O	62*	-14	3	15	1	18
Cc1ccc(-c2cc(C(=O)Nc3cccnc3)no2)cc1	x	-65	x	9	x	x
Cc1ccc2cc(CN(Cc3ccco3)C(=O)NC3CCCCC3)c(=O)[nH]c2c1C	4	61*	-3	6	-1	3
Cc1c(C#N)c(NC(=O)CCl)n(Cc2ccccc2)c1C	3	-22	1	7	0	11*
